In article PMC12569033 (Nature Communications, 2025):
Entries after “also recorded” stand apart in the source; their conditions may differ.

Columns and labels:
[1] = target: near-full-length dmIR (residues 1–50, 151–1675, D1519N) (Drosophila melanogaster) (UniProt P09208); assay: cryo-EM structure
[2] = test system: dmIR wild-type (WT); assay: Cell-based dmIR activation; parameters: species or system Drosophila melanogaster; conditions: 10 min; for dmIR autophosphorylation, in words / Efficacy (signal in amplitude) relative to DILP5: dose response Fig. 1a; for Efficacy (signal in amplitude) relative to DILP5: of the efficacy/maximum of DILP5; for dmIR WT autophosphorylation on stimulation, in words: 100 nM, Fig. 2f, g
[3] = test system: dmIR D1251R; assay: dmIR autophosphorylation assay, D1251R mutant; type: cell-based, Drosophila melanogaster; conditions: 100 nM ligand, 10 min
In short: (§1)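 Full-length wDah dmIR with a C-terminal MYC tag, mutated by site-directed mutagenesis, was transiently transfected into 293FT cells. After 1 day, cells were serum-starved for 16–18 h, then exposed to 100 nM synthetic DILP for 10 min. Lysates were immunoblotted for pY1548/1549 and Myc, and pY signal was normalized to total dmIR relative to WT receiving the same treatment. Independent experiments were analysed by two-way ANOVA with Dunnett's test, mean ± sem.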

[4] = test system: dmIR S820R; assay: dmIR autophosphorylation assay, S820R mutant; type: cell-based, Drosophila melanogaster; conditions: 100 nM DILP5, 10 min
In short: as §1

[5] = test system: dmIR F1044A; assay: dmIR autophosphorylation assay, F1044A mutant; type: cell-based, Drosophila melanogaster; conditions: 100 nM ligand, 10 min
In short: (§2)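 Site-directed dmIR point mutants (C-terminal MYC tag) were transfected into 293FT cells alongside WT. After 1 day, cells were serum-starved 16–18 h, then treated 10 min with 100 nM DILP2 or DILP5. Lysates were blotted with anti-pY1150/1151 and anti-Myc. pY-dmIR was normalized to total dmIR and expressed relative to WT with the same ligand. Data are mean ± sem of ≥3 independent experiments, analysed by two-way ANOVA with Dunnett test versus WT.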

[6] = test system: dmIR R657A; assay: dmIR autophosphorylation assay, R657A mutant; type: cell-based, Drosophila melanogaster; conditions: 100 nM DILP5, 10 min
In short: as §1

[7] = test system: dmIR Δ602–609; assay: dmIR autophosphorylation assay, Δ602–609 mutant; type: cell-based, Drosophila melanogaster; conditions: Δ602–609, 100 nM DILP5, 10 min
In short: as §1

[8] = test system: dmIR V889R; assay: dmIR autophosphorylation assay, V889R mutant; type: cell-based, Drosophila melanogaster; conditions: 100 nM DILP5, 10 min
In short: as §1

[9] = test system: dmIR R848A; assay: dmIR autophosphorylation assay, R848A mutant; type: cell-based, Drosophila melanogaster; conditions: 100 nM ligand, 10 min
In short: as §2

[10] = test system: dmIR K1256A; assay: dmIR autophosphorylation assay, K1256A mutant; type: cell-based, Drosophila melanogaster; conditions: 100 nM ligand, 10 min
In short: as §1

[11] = test system: dmIR Q1040A; assay: dmIR autophosphorylation assay, Q1040A mutant; type: cell-based, Drosophila melanogaster; conditions: 100 nM ligand, 10 min
In short: as §2

[12] = test system: glycogen phosphorylase; sterile 20-like kinase; tramtrack; conditions: cited from earlier work
[13] = test system: Drosophila S2 cells; conditions: single peptide applied to cultured Drosophila S2 cells; cited from earlier work

| Molecule | stoichiometry N (DILP5 molecules per dmIR dimer) [1] | dmIR autophosphorylation, in words (Fig. 5f, g) ([2]; 1000 nM DILP1, 100 nM DILP5 or combination) | dmIR autophosphorylation, in words ([2]; 293FT) | Efficacy (signal in amplitude) relative to DILP5 ([2]; 293FT) | Effect of receptor mutation on ligand-induced activation, in words [3] | Effect of receptor mutation on ligand-induced activation, in words [4] | Effect of receptor mutation on ligand-induced activation, in words [5] | dmIR WT autophosphorylation on stimulation, in words ([2]; 293FT) | Concentration at which saturation of dmIR autophosphorylation is observed ([2]; 293FT) | Effect of receptor mutation on ligand-induced activation, in words [6] | Effect of receptor mutation on ligand-induced activation, in words [7] | Effect of receptor mutation on ligand-induced activation, in words [8] | Effect of receptor mutation on ligand-induced activation, in words [9] | Effect of receptor mutation on ligand-induced activation, in words [10] | Effect of receptor mutation on ligand-induced activation, in words [11] | Protein phosphorylation changes, in words [12] | Phosphorylation of Akt (pAkt), in words [13] |
| --- | --- | --- | --- | --- | --- | --- | --- | --- | --- | --- | --- | --- | --- | --- | --- | --- | --- |
| Drosophila insulin-like peptide 5 (DILP5) (ligand) | 3 |  |  |  |  |  |  |  |  |  |  |  |  |  |  |  |  |
| Drosophila insulin-like peptide 1 [DILP1] |  | lower levels of dmIR autophosphorylation compared to DILP5 | lowest level of dmIR autophosphorylation; also recorded: lowest efficacy in activating dmIR | about 50% |  |  |  |  |  |  |  |  |  |  |  |  |  |
| Drosophila insulin-like peptide 5 (peptide, UniProt Q7KUD5 23-108, looked up) Insulin-like peptide 5: ANSLRACGPALMDMLRVACPNGFNSMFAKRGTLGLFDYEDHLADLDSSESHHMNSLSSIRRDFRGVVDSCCRKSCSFSTLRAYCDS |  |  | increased dmIR autophosphorylation in a dose-dependent manner; also recorded: higher levels of dmIR autophosphorylation |  | defects in DILP5- or DILP2-dependent dmIR activation | modest but statistically significant reduction in dmIR phosphorylation | reduced receptor autophosphorylation | significantly increased autophosphorylation of dmIR WT | 300 nM | impaired DILP5-induced activation of dmIR | impaired DILP5-induced activation of dmIR | modest but statistically significant reduction in dmIR phosphorylation | reduced receptor autophosphorylation | defects in DILP5- or DILP2-dependent dmIR activation | reduced receptor autophosphorylation | increases the phosphorylation of sterile 20-like kinase and tramtrack | robust and sustained phosphorylation of Akt (pAkt) |
| Drosophila insulin-like peptide 2 (peptide, UniProt Q9VT51 27-137, looked up) Insulin-like peptide 2: TLCSEKLNEVLSMVCEEYNPVIPHKRAMPGADSDLDALNPLQFVQEFEEEDNSISEPLRSALFPGSYLGGVLNSLAEVRRRTRQRQGIVERCCKKSCDMKALREYCSVVRN |  |  | less effective than DILP5 | approximately 75% | defects in DILP5- or DILP2-dependent dmIR activation |  | reduced receptor autophosphorylation | significantly increased autophosphorylation of dmIR WT |  |  |  |  | reduced receptor autophosphorylation | defects in DILP5- or DILP2-dependent dmIR activation | reduced receptor autophosphorylation | represses the phosphorylation of glycogen phosphorylase | only stimulates an early spike of pAkt |
